The text below walks through data of ChEMBL document CHEMBL3600378 (J Med Chem, 2015).

As usually defined, the EC50 is the concentration giving half of the maximal effect.

The species entered for series [1] is Homo sapiens. The series is described as follows: Selectivity ratio of EC50 for human beta2-adrenergic receptor to EC50 for human beta3-adrenergic receptor.
Series [2] has as its target T1, Alpha-2B adrenergic receptor (Homo sapiens, UniProt P18089).
T1 sequence (P18089 whole entry): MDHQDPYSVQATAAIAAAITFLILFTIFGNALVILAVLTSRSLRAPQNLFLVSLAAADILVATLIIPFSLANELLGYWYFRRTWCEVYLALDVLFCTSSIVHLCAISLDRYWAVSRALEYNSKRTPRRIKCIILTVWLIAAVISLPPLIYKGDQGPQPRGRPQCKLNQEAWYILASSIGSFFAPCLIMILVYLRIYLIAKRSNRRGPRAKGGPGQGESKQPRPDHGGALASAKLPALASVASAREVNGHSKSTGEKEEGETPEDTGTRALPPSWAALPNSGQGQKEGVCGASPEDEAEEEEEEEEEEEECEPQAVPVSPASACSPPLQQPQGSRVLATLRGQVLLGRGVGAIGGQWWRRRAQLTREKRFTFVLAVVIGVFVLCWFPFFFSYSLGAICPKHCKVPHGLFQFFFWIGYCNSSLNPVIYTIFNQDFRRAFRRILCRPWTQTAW
The series is described as follows: Agonist activity at human alpha2B-adrenergic receptor.

Series [3] relates to Rattus norvegicus. The series can be described thus: Cardiotoxicity in anesthetized Sprague-Dawley rat assessed as decrease in mean blood pressure at 3 mg/kg, iv measured for 30 mins relative to control. Particulars: in vivo, 0.5 h. The class given is toxicity, organism-based. The arrangement: scale not given: the % may be the effect or the level left. The method, boiled down: (§1)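 Male Sprague-Dawley rats (200-300 g) were anesthetized with sodium pentobarbital (50 mg/kg i.p. plus 25 mg/kg s.c.). The compound was injected via the cannulated left femoral vein once BP and HR were stable, and HR and MBP were recorded for 30 min. Results are the maximum % increase or decrease from baseline, as mean ± SEM. Where given, silodosin (0.01 mg/kg iv) preceded the compound.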

In series [4] the target is T2, Alpha-2A adrenergic receptor (Homo sapiens, UniProt P08913).
T2 sequence (P08913 whole entry): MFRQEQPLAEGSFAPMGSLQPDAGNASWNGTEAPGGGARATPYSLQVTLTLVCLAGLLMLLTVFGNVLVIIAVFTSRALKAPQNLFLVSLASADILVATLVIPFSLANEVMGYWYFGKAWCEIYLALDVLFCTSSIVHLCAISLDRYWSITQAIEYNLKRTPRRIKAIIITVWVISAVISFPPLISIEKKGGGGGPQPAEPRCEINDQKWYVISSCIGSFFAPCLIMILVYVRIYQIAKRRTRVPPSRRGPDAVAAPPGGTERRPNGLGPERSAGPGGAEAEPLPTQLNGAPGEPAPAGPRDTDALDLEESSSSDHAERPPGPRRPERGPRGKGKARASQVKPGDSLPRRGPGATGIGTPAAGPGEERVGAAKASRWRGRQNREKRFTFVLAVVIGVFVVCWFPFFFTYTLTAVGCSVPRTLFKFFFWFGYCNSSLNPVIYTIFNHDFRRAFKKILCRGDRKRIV
The series can be described thus: Agonist activity at human alpha2A-adrenergic receptor.

In series [5] the target is T3, Alpha-1D adrenergic receptor (Homo sapiens, UniProt P25100).
T3 sequence (P25100 whole entry): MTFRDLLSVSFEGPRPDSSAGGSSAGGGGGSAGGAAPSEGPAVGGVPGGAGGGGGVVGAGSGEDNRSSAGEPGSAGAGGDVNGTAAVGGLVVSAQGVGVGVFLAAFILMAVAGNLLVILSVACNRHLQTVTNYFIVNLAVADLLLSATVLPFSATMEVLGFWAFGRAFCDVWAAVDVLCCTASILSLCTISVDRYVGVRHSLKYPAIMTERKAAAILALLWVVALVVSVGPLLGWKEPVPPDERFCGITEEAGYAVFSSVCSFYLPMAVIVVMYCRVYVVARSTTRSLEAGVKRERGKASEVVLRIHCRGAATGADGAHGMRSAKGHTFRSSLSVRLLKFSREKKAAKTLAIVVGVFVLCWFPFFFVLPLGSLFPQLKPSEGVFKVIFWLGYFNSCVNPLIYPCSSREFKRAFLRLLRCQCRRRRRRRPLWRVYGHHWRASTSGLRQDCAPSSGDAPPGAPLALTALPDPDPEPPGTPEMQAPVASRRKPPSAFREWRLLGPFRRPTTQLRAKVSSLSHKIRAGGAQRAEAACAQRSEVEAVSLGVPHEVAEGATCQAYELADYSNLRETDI
The series can be described thus: Agonist activity at human alpha1D-adrenergic receptor.

Series [6] addresses Beta-1 adrenergic receptor (Homo sapiens, UniProt P08588). The series is described as follows: Agonist activity at human beta1-adrenergic receptor expressed in CHO cells assessed as increase of cAMP level after 30 mins. The class given is functional, cell-based. The method, boiled down:
(§2)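 Stably transfected CHO cells expressing human β1, β2 or β3 or marmoset β3 receptor were grown in Ham's F-12 with 10% FBS and geneticin, seeded at 2×10⁴ cells/well and grown about 20 h. Cells spent 15 min serum-free, then 30 min with compound in medium containing HEPES and isobutylmethylxanthine. Lysate cAMP was measured by kit. […] EC50 is the half-maximal concentration for each compound.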
For orientation: Cyclic AMP is a second messenger, typically raised through Gs and lowered through Gi signalling.

Series [7] is filed under the species Homo sapiens. The series is described as follows: Selectivity ratio of EC50 for human alpha1A-adrenergic receptor to EC50 for human beta3-adrenergic receptor.
For series [8], the target named is T4, Beta-3 adrenergic receptor (Homo sapiens, UniProt P13945). The series can be described thus: Agonist activity at human recombinant beta3-adrenergic receptor expressed in CHO cells assessed as increase of cAMP level after 30 mins. The class given is functional, cell-based.
Target sequence in this assay (P13945 whole entry): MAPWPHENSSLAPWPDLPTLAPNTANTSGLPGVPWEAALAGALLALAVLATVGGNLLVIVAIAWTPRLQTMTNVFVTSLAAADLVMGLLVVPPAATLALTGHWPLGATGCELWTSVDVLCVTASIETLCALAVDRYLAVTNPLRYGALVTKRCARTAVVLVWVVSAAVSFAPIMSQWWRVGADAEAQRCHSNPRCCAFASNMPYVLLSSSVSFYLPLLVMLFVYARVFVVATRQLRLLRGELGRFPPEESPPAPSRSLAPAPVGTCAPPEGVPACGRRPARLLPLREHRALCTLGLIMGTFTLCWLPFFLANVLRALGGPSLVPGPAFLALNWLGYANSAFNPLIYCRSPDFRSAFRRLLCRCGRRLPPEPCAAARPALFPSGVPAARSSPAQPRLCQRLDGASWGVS
The subject of series [9] is Rattus norvegicus. The series is described as follows: Cardiotoxicity in anesthetized Sprague-Dawley rat assessed as increase in heart rate at 3 mg/kg, iv measured for 30 mins relative to control. The format is toxicity, organism-based. Particulars: in vivo, 0.5 h. The method, boiled down: as §1
In series [10] the target is T5, Alpha-1A adrenergic receptor (Homo sapiens) (UniProt P35348).
T5 sequence (whole entry): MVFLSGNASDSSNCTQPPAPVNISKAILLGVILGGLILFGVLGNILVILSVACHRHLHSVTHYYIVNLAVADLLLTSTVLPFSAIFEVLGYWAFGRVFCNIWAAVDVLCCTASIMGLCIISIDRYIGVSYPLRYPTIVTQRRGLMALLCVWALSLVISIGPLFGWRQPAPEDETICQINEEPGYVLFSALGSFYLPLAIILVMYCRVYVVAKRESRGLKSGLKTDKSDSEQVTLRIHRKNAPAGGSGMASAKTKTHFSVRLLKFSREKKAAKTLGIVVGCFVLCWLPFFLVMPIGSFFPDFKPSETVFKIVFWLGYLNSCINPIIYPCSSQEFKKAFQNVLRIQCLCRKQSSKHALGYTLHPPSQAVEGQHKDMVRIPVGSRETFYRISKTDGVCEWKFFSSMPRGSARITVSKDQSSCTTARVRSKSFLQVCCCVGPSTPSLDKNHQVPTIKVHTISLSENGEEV
The series is described as follows: Intrinsic activity at human alpha1A-adrenergic receptor expressed in HEK293 cells assessed as calcium flux by fluorescence assay relative to norepinephrine. The class given is functional, cell-based. (Calcium assays in cells follow changes in intracellular calcium, usually with a dye or a luminescent sensor.)

The target of series [11] is T4, Beta-3 adrenergic receptor. The series can be described thus: Intrinsic activity at human beta3-adrenergic receptor expressed in CHO cells assessed as increase of cAMP level after 30 mins relative to isoproterenol. The class given is functional, cell-based. The essentials:
as §2
Target sequence in this assay (P13945 whole entry, looked up): as the sequence (P13945 whole entry) above

The structures appear in SMILES notation. A value given as a limit tells only on which side of the number the result lay.

Beta-1 adrenergic receptor, sequence (P08588 whole entry): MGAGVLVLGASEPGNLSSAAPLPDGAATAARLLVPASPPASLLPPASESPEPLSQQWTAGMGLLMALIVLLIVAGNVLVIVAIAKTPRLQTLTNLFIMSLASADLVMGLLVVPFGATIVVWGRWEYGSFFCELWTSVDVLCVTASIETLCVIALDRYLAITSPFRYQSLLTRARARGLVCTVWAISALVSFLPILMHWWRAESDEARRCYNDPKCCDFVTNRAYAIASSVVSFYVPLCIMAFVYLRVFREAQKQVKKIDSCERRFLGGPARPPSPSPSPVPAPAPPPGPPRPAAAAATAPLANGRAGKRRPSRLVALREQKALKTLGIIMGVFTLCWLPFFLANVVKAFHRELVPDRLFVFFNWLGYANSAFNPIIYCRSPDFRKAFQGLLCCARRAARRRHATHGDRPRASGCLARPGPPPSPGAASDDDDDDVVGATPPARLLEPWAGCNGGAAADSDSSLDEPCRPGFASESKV

For `Cc1n[nH]c2cc(OCCNC[C@H](O)c3cccc(NS(C)(=O)=O)c3)ccc12`, the figures for the Ratio EC50 in series [1] and in series [7] were more than 476 and 10, respectively. The EC50 in series [2] was more than 10 µM; in series [4] it was more than 10 µM; in series [5], more than 10 µM; in series [6], more than 10 µM; in series [8], 0.021 µM. In addition, the Activity came out at 8.5% in series [3] and 7.9% in series [9]. Besides, the Intrinsic activity in series [10] turned out to be 71%; in series [11], 82%.
